Assay results reported in PMC8245904 (Acta Pharmaceutica Sinica. B, 2021).
Like-named read-outs stand apart in the source and are kept apart here.

Legend:
[1] = blood-to-lumen jejunal 51Cr-EDTA clearance; type: in vivo; conditions: hypotonic perfusate (100 mOsm) with lidocaine, rat SPIP, test vs control period
Method in brief: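 Male Wistar Han rats (299–395 g) anaesthetised with inactin (180 mg/kg i.p., 5% w/v), body temperature held at 37.5 ± 0.5 °C, arterial pressure monitored. The proximal jejunal segment (about 10 cm) was single-pass perfused at 0.2 mL/min at 37 °C. A 30-min PBS stabilisation reached steady plasma 51Cr-EDTA. Then came 60 min of isotonic pH 7.4 control buffer holding both peptides, followed by 75 min of hypotonic (100 mOsm) perfusate with lidocaine 1 mg/mL. Clearance was computed as blood-to-lumen 51Cr-EDTA transport per 100 g wet jejunal tissue, expressed as the ratio of mean test-period (60 min) to mean control-period (45 min) values. n = 6 rats.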

[2] = compatibility/stability of study drugs in perfusion solution; type: physicochemical; conditions: solution pH 6.5, 37 °C; for concentration in perfusion solution, after: after 4 h; for concentration in perfusion solution, before: before 4 h
[3] = cited from earlier work; for basal permeability: recent rat SPIP study with transcellular PEs; for effect of transcellular PEs on jejunal permeability: sodium dodecyl sulfate (SDS) and caprate, rat SPIP in vivo
[4] = n-octanol-water coefficient; ref 22 (enalaprilat), ref 23 (hexarelin); cited from earlier work
[5] = dissociation constant; cited from earlier work
[6] = ref 22 (enalaprilat), ref 23 (hexarelin); cited from earlier work
[7] = Pefabloc SC at 0.3 mg/mL, in rat; cited from earlier work
[8] = rat single-pass intestinal perfusion; type: in vivo; conditions: with EDTA at 1 mg/mL or the two hypotonic (100 mOsm) perfusion solutions with or without lidocaine; rat SPIP, n = 6
[9] = cited from earlier work

concentration in perfusion solution, after [2] | concentration in perfusion solution, before [2] | Molecule | basal permeability [3] | effect of transcellular PEs on jejunal permeability [3] | LogP [4] | HBA (hydrogen bond acceptor) [6] | HBD (hydrogen bond donor) [6] | further results
– | – | O=C([O-])CN(CCN(CC(=O)[O-])CC(=O)[O-])CC(=O)[O-].[51Cr+3] [51Cr-EDTA, ^51chromium-labeled EDTA] | – | – | – | – | – | increase in CLCr-EDTA (permeability) [1]: 15 fold
84.8 µM | 83.9 µM | C[C@H](N[C@@H](CCc1ccccc1)C(=O)O)C(=O)N1CCC[C@H]1C(=O)O [Enalaprilat] | 0.013 ± 0.009 × 10^−4 cm/s | substantially increased | −0.13 | 6 | 3 | pKa (footnote a, Acid) [5]: 7.84; pKa (footnote b, Base) [5]: 3.17
– | – | Cl.NCCc1ccc(S(=O)(=O)F)cc1 [Pefabloc SC] | – | – | – | – | – | inhibition of the intestinal degradation of hexarelin [7]: completely inhibits
33.9 µM | 29.9 µM | Hexarelin | 0.0019 ± 0.0013 × 10^−4 cm/s | unaffected | 0.73 | 9 | 11 | Peff ratio (baseline vs. test) [8]: no increase; PSA (polar surface area) [6]: 300
– | – | desmopressin | – | – | – | – | – | bioavailability of the given oral dose [9]: 0.1%
– | – | semaglutide | – | – | – | – | – | terminal half-life in plasma [9]: ~1 week; bioavailability of the given oral dose ([9]; with SNAC): 0.4%–1.0
